Measurements published in ChEMBL document CHEMBL3596109, “In vitro antiplasmodial activity of triazole-linked chloroquinoline derivatives synthesized from 7-chloro-N-(prop-2-yn-1-yl)quinolin-4-amine” (Bioorg Med Chem, 2015).
pIC50: −log10 of the molar value.

Key:
Plasmodium falciparum [1] = assay: Antiplasmodial activity against chloroquine-resistant asexual erythrocytic stage of Plasmodium falciparum Dd2 assessed as parasite growth inhibition by parasite lactate dehydrogenase assay; assay type: functional, organism-based
In short: (§1)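 Asexual erythrocytic cultures were maintained continuously by a modified Trager–Jensen method. Samples came from 20 mg/mL DMSO stocks and were serially diluted 2-fold in complete medium over 10 concentrations, from 100 µg/mL down to 0.20 µg/mL; some started at 1000 µg/mL. Reference drugs started at 100 ng/mL. Read-out was modified pLDH. IC50 came from full dose-response curves, run in triplicate on two occasions.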

Plasmodium falciparum [2] = assay: Antiplasmodial activity against chloroquine-sensitive asexual erythrocytic stage of Plasmodium falciparum NF54 assessed as parasite growth inhibition by parasite lactate dehydrogenase assay; assay type: functional, organism-based; in short: as §1
Plasmodium falciparum [3] = assay: Resistance index, ratio of IC50 for chloroquine-resistant asexual erythrocytic stage of Plasmodium falciparum Dd2 to IC50 for chloroquine-sensitive asexual erythrocytic stage of Plasmodium falciparum NF54; assay type: functional
Plasmodium falciparum [4] = assay: Potency index, ratio of chloroquine IC50 to compound IC50 for chloroquine-resistant asexual erythrocytic stage of Plasmodium falciparum Dd2

With Clc1ccc2c(NCc3cn(CCN4CCOCC4)nn3)ccnc2c1 the pIC50 (Plasmodium falciparum [1]) was 5.89, the pIC50 (Plasmodium falciparum [2]) was 5.75 and the “Ratio IC50” value (Plasmodium falciparum [3]) was 1.4.

With Clc1ccc2c(NCc3cn(CCN4CCCCC4)nn3)ccnc2c1 the pIC50 (Plasmodium falciparum [1]) was 7.29, the pIC50 (Plasmodium falciparum [2]) was 7.99 and the “Ratio IC50” value (Plasmodium falciparum [3]) was 5.1. For the same compound, the “Ratio IC50” value (Plasmodium falciparum [4]) was 3.

Clc1ccc2c(NCc3cn(CCCN4CCCCC4)nn3)ccnc2c1 was tested, and the pIC50 (Plasmodium falciparum [1]) was 8.05, the pIC50 (Plasmodium falciparum [2]) was 6.91 and the “Ratio IC50” value (Plasmodium falciparum [3]) was 14.

For Clc1ccc2c(NCc3cn(CCN4CCCC4)nn3)ccnc2c1, the pIC50 (Plasmodium falciparum [1]) was 7.16, the pIC50 (Plasmodium falciparum [2]) was 7.79 and the “Ratio IC50” value (Plasmodium falciparum [3]) was 4.3. The “Ratio IC50” value (Plasmodium falciparum [4]) was 3.

With Clc1ccc2c(NCc3cn(CCCN4CCCC4)nn3)ccnc2c1 the pIC50 (Plasmodium falciparum [1]) was 7.74, the pIC50 (Plasmodium falciparum [2]) was 6.83 and the “Ratio IC50” value (Plasmodium falciparum [3]) was 8.1.

CCN(CC)CCn1cc(CNc2ccnc3cc(Cl)ccc23)nn1 was tested, and the pIC50 (Plasmodium falciparum [1]) was 7.27, the pIC50 (Plasmodium falciparum [2]) was 8.01 and the “Ratio IC50” value (Plasmodium falciparum [3]) was 5.5. The “Ratio IC50” value (Plasmodium falciparum [4]) was 3.

With CCN(CC)CCCn1cc(CNc2ccnc3cc(Cl)ccc23)nn1 the pIC50 (Plasmodium falciparum [1]) was 5.70, the pIC50 (Plasmodium falciparum [2]) was 5.27 and the “Ratio IC50” value (Plasmodium falciparum [3]) was 2.7.

With Clc1ccc2c(NCc3cn(CCCN4CCOCC4)nn3)ccnc2c1 the pIC50 (Plasmodium falciparum [1]) was 7.11, the pIC50 (Plasmodium falciparum [2]) was 6.58 and the “Ratio IC50” value (Plasmodium falciparum [3]) was 3.3.

CN(CCn1cc(CNc2ccnc3cc(Cl)ccc23)nn1)c1ccccc1 was tested, and the pIC50 (Plasmodium falciparum [1]) was 6.42, the pIC50 (Plasmodium falciparum [2]) was 6.31 and the “Ratio IC50” value (Plasmodium falciparum [3]) was 1.3.

With CN(CCCn1cc(CNc2ccnc3cc(Cl)ccc23)nn1)c1ccccc1 the pIC50 (Plasmodium falciparum [1]) was 6.78, the pIC50 (Plasmodium falciparum [2]) was 6.52 and the “Ratio IC50” value (Plasmodium falciparum [3]) was 1.8.

CN(CCn1cc(CNc2ccnc3cc(Cl)ccc23)nn1)Cc1ccccc1 was tested, and the pIC50 (Plasmodium falciparum [1]) was 6.82, the pIC50 (Plasmodium falciparum [2]) was 6.67 and the “Ratio IC50” value (Plasmodium falciparum [3]) was 1.4.

For CN(CCCn1cc(CNc2ccnc3cc(Cl)ccc23)nn1)Cc1ccccc1, the pIC50 (Plasmodium falciparum [1]) was 7.29, the pIC50 (Plasmodium falciparum [2]) was 7.82 and the “Ratio IC50” value (Plasmodium falciparum [3]) was 3.4. For the same compound, the “Ratio IC50” value (Plasmodium falciparum [4]) was 3.

With Clc1ccc2c(NCc3cn(CCN(Cc4ccccc4)Cc4ccccc4)nn3)ccnc2c1 the pIC50 (Plasmodium falciparum [1]) was 7.10, the pIC50 (Plasmodium falciparum [2]) was 6.85 and the “Ratio IC50” value (Plasmodium falciparum [3]) was 0.6. The “Ratio IC50” value (Plasmodium falciparum [4]) was 3.

Clc1ccc2c(NCc3cn(CCCN(Cc4ccccc4)Cc4ccccc4)nn3)ccnc2c1 was tested, and the pIC50 (Plasmodium falciparum [1]) was 6.94, the pIC50 (Plasmodium falciparum [2]) was 5.65 and the “Ratio IC50” value (Plasmodium falciparum [3]) was 20.

With Clc1ccc2c(NCc3cn(CCCN4c5ccccc5CCc5ccccc54)nn3)ccnc2c1 the pIC50 (Plasmodium falciparum [1]) was 7.13, the pIC50 (Plasmodium falciparum [2]) was 7.19 and the “Ratio IC50” value (Plasmodium falciparum [3]) was 1.2. The “Ratio IC50” value (Plasmodium falciparum [4]) was 3.

C[C@H]1[C@H](OC(=O)CCC(=O)O)O[C@@H]2O[C@@]3(C)CC[C@H]4[C@H](C)CC[C@@H]1[C@@]24OO3 [ARTESUNATE] was tested, and the pIC50 (Plasmodium falciparum [1]) was 7.62, the pIC50 (Plasmodium falciparum [2]) was over 8.28 and the “Ratio IC50” value (Plasmodium falciparum [3]) was 4.6.
